ChEMBL document CHEMBL3853327 (J Med Chem, 2016)

molecular target: not listed separately; assay: Inhibition of recombinant wild type HIV1 reverse transcriptase using DIG-dUTP/biotin-dUTP/dTTP assessed as suppression of biotin-dUTP incorporation after 1 hr by ELISA; set-up: species or system Human immunodeficiency virus 1; conditions: not given
How it was run: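 Recombinant WT HIV-1 RT in a Roche colorimetric kit: template plus DIG-dUTP, biotin-dUTP and dTTP, ±inhibitor, 1 h at 37 °C. Product captured on streptavidin plate 1 h at 37 °C, anti-DIG-POD 1 h at 37 °C, ABTS developed at 25 °C, read at OD405. IC50 is the concentration inhibiting biotin-dUTP incorporation by 50%.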

Compound | IC50 [nM]
Cc1cc(C)c(Oc2nc(NC3CCN(Cc4ccc(S(C)(=O)=O)cc4)CC3)nc3ccsc23)c(C)c1 | 650

tested on: Human immunodeficiency virus 1; assay: Fold resistance, ratio of IC50 for recombinant HIV1 reverse transcriptase K103N/Y181C double mutant to IC50 for wild type HIV1 reverse transcriptase; conditions: not given
How it was run: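 Ratio of mutant to WT IC50. Recombinant WT and K103N/Y181C RT were assayed with a kit: template plus DIG-dUTP, biotin-dUTP and dTTP, with or without inhibitor, 1 h at 37 °C. Product was captured on streptavidin, detected with anti-DIG-POD and ABTS, and read at 405 nm. IC50 is the concentration inhibiting biotin-dUTP incorporation by 50%.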

Compound | Ratio IC50
Cc1cc(C)c(Oc2nc(NC3CCN(Cc4ccc(S(C)(=O)=O)cc4)CC3)nc3ccsc23)c(C)c1 | 3.84

tested on: Human immunodeficiency virus 1; assay: Antiviral activity against HIV1 3B harboring reverse transcriptase F227L/V106A double mutant infected in human MT4 cells assessed as protection against virus induced cytotoxicity after 5 days by MTT assay; type: functional, cell-based; conditions: Human immunodeficiency virus 1, 3B, MT4, 120 h
How it was run: (§1)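 MTT cytopathicity assay in MT-4 cells (6 × 10^5 cells/mL). Compounds serially diluted 5-fold in triplicate wells, run in parallel on infected and mock-infected cells. Virus added at 100−300 CCID50 per well. Viability read spectrophotometrically at 540 and 690 nm after 5 days, using the median OD of three wells. EC50 is the concentration giving 50% protection from viral cytopathogenicity.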

Compound | EC50 [nM]
Cc1cc(C)c(Oc2nc(NC3CCN(Cc4ccc(S(C)(=O)=O)cc4)CC3)nc3ccsc23)c(C)c1 | 23.9

tested on: not listed separately; assay: Selectivity index, ratio of CC50 for human mock-infected MT4 cells to EC50 for HIV1 3B harboring reverse transcriptase F227L/V106A double mutant infected in human MT4 cells; type: toxicity, cell-based; conditions: MT4 cells (mock-infected for CC50, HIV-1 infected for EC50)
How it was run: (§2)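 Selectivity index is CC50/EC50. CC50 is the concentration that reduces OD540 of mock-infected MT-4 cells by 50% in the 5-day MTT assay. EC50 is the 50% protection from virus-induced cytopathicity, measured in parallel on infected wells.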

Compound | selectivity ratio
Cc1cc(C)c(Oc2nc(NC3CCN(Cc4ccc(S(C)(=O)=O)cc4)CC3)nc3ccsc23)c(C)c1 | 81

tested on: not listed separately; assay: Selectivity index, ratio of CC50 for human mock-infected MT4 cells to EC50 for HIV1 3B harboring reverse transcriptase K103N mutant infected in human MT4 cells; type: toxicity, cell-based; conditions: MT4 cells (mock-infected for CC50, HIV-1 infected for EC50); how it was run: as §2

Compound | selectivity ratio
Cc1cc(C)c(Oc2nc(NC3CCN(Cc4ccc(S(C)(=O)=O)cc4)CC3)nc3ccsc23)c(C)c1 | 548

tested on: Human immunodeficiency virus 1; assay: Antiviral activity against HIV1 3B harboring reverse transcriptase Y188L mutant infected in human MT4 cells assessed as protection against virus induced cytotoxicity after 5 days by MTT assay; type: functional, cell-based; conditions: Human immunodeficiency virus 1, 3B, MT4, 120 h; how it was run: as §1

Compound | EC50 [nM]
Cc1cc(C)c(Oc2nc(NC3CCN(Cc4ccc(S(C)(=O)=O)cc4)CC3)nc3ccsc23)c(C)c1 | 32.2

tested on: Human immunodeficiency virus 1; assay: Antiviral activity against HIV1 3B harboring reverse transcriptase Y181C mutant infected in human MT4 cells assessed as protection against virus induced cytotoxicity after 5 days by MTT assay; type: functional, cell-based; conditions: Human immunodeficiency virus 1, 3B, MT4, 120 h
How it was run: as §1, with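 “wells.” for “wells. EC50 is the concentration giving 50% protection from viral cytopathogenicity.”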

Compound | EC50 [nM]
Cc1cc(C)c(Oc2nc(NC3CCN(Cc4ccc(S(C)(=O)=O)cc4)CC3)nc3ccsc23)c(C)c1 | 28.9

tested on: not listed separately; assay: Antiviral activity against HIV2 ROD harboring reverse transcriptase infected in human MT4 cells assessed as protection against virus induced cytotoxicity after 5 days by MTT assay; type: functional, cell-based, Human immunodeficiency virus type 2 (ISOLATE ROD); conditions: Human immunodeficiency virus 2, MT4, 120 h; how it was run: as §1

Compound | EC50 [nM]
Cc1cc(C)c(Oc2nc(NC3CCN(Cc4ccc(S(C)(=O)=O)cc4)CC3)nc3ccsc23)c(C)c1 | > 3420

tested on: not listed separately; assay: Cytotoxicity against human mock-infected MT4 cells assessed as reduction in cell viability after 5 days by MTT assay; type: toxicity, cell-based; conditions: not given
How it was run: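 Mock-infected MT-4 cells (6 × 10^5 cells/mL at seeding) with serial 5-fold compound dilutions in triplicate wells. Viability read by MTT after 5 days, absorbance at 540 and 690 nm, median OD of three wells. CC50 is the concentration reducing OD540 of mock-infected cells by 50%.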

Compound | CC50 at 120 h [nM]
Cc1cc(C)c(Oc2nc(NC3CCN(Cc4ccc(S(C)(=O)=O)cc4)CC3)nc3ccsc23)c(C)c1 | 3420

molecular target: Human immunodeficiency virus type 1 reverse transcriptase (Human immunodeficiency virus 1, UniProt Q72547, K103N/Y181C); assay: Inhibition of recombinant HIV1 reverse transcriptase K103N/Y181C double mutant using DIG-dUTP/biotin-dUTP/dTTP assessed as suppression of biotin-dUTP incorporation after 1 hr by ELISA; conditions: not given

Compound | IC50 [nM]
Cc1cc(C)c(Oc2nc(NC3CCN(Cc4ccc(S(C)(=O)=O)cc4)CC3)nc3ccsc23)c(C)c1 | 2500

tested on: Human immunodeficiency virus 1; assay: Antiviral activity against HIV1 3B harboring reverse transcriptase L100I mutant infected in human MT4 cells assessed as protection against virus induced cytotoxicity after 5 days by MTT assay; type: functional, cell-based; conditions: Human immunodeficiency virus 1, 3B, MT4, 120 h; how it was run: as §1

Compound | EC50 [nM]
Cc1cc(C)c(Oc2nc(NC3CCN(Cc4ccc(S(C)(=O)=O)cc4)CC3)nc3ccsc23)c(C)c1 | 23.9

tested on: not listed separately; assay: Selectivity index, ratio of CC50 for human mock-infected MT4 cells to EC50 for HIV1 RES056 harboring reverse transcriptase K103N/Y181C double mutant infected in human MT4 cells; type: toxicity, cell-based; conditions: MT4 cells (mock-infected for CC50, HIV-1 infected for EC50); how it was run: as §2

Compound | selectivity ratio
Cc1cc(C)c(Oc2nc(NC3CCN(Cc4ccc(S(C)(=O)=O)cc4)CC3)nc3ccsc23)c(C)c1 | 12

tested on: not listed separately; assay: Selectivity index, ratio of CC50 for human mock-infected MT4 cells to EC50 for HIV1 3B harboring reverse transcriptase Y181C mutant infected in human MT4 cells; type: toxicity, cell-based; conditions: MT4 cells (mock-infected for CC50, HIV-1 infected for EC50); how it was run: as §2

Compound | selectivity ratio
Cc1cc(C)c(Oc2nc(NC3CCN(Cc4ccc(S(C)(=O)=O)cc4)CC3)nc3ccsc23)c(C)c1 | 118

tested on: Human immunodeficiency virus 1; assay: Antiviral activity against wild type HIV1 3B harboring reverse transcriptase infected in human MT4 cells assessed as protection against virus induced cytotoxicity after 5 days by MTT assay; type: functional, cell-based; conditions: Human immunodeficiency virus 1, 3B, MT4, 120 h
How it was run: as §1, with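 “wells.” for “wells. EC50 is the concentration giving 50% protection from viral cytopathogenicity.”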

Compound | EC50 [nM]
Cc1cc(C)c(Oc2nc(NC3CCN(Cc4ccc(S(C)(=O)=O)cc4)CC3)nc3ccsc23)c(C)c1 | 5.7

tested on: not listed separately; assay: Selectivity index, ratio of CC50 for human mock-infected MT4 cells to EC50 for HIV1 3B harboring reverse transcriptase L100I mutant infected in human MT4 cells; type: toxicity, cell-based; conditions: MT4 cells (mock-infected for CC50, HIV-1 infected for EC50); how it was run: as §2

Compound | selectivity ratio
Cc1cc(C)c(Oc2nc(NC3CCN(Cc4ccc(S(C)(=O)=O)cc4)CC3)nc3ccsc23)c(C)c1 | 143

tested on: not listed separately; assay: Selectivity index, ratio of CC50 for human mock-infected MT4 cells to EC50 for HIV1 3B harboring reverse transcriptase E138K mutant infected in human MT4 cells; type: toxicity, cell-based; conditions: MT4 cells (mock-infected for CC50, HIV-1 infected for EC50); how it was run: as §2

Compound | selectivity ratio
Cc1cc(C)c(Oc2nc(NC3CCN(Cc4ccc(S(C)(=O)=O)cc4)CC3)nc3ccsc23)c(C)c1 | 187

tested on: not listed separately; assay: Selectivity index, ratio of CC50 for human mock-infected MT4 cells to EC50 for HIV1 3B harboring reverse transcriptase Y188L mutant infected in human MT4 cells; type: toxicity, cell-based; conditions: MT4 cells (mock-infected for CC50, HIV-1 infected for EC50); how it was run: as §2

Compound | selectivity ratio
Cc1cc(C)c(Oc2nc(NC3CCN(Cc4ccc(S(C)(=O)=O)cc4)CC3)nc3ccsc23)c(C)c1 | 106

tested on: Human immunodeficiency virus 1; assay: Antiviral activity against HIV1 3B harboring reverse transcriptase K103N mutant infected in human MT4 cells assessed as protection against virus induced cytotoxicity after 5 days by MTT assay; type: functional, cell-based; conditions: Human immunodeficiency virus 1, 3B, MT4, 120 h; how it was run: as §1

Compound | EC50 [nM]
Cc1cc(C)c(Oc2nc(NC3CCN(Cc4ccc(S(C)(=O)=O)cc4)CC3)nc3ccsc23)c(C)c1 | 6.2

tested on: not listed separately; assay: Selectivity index, ratio of CC50 for human mock-infected MT4 cells to EC50 for wild type HIV1 3B harboring reverse transcriptase infected in human MT4 cells; type: toxicity, cell-based; conditions: MT4 cells (mock-infected for CC50, HIV-1 infected for EC50); how it was run: as §2

Compound | selectivity ratio
Cc1cc(C)c(Oc2nc(NC3CCN(Cc4ccc(S(C)(=O)=O)cc4)CC3)nc3ccsc23)c(C)c1 | 595

tested on: Human immunodeficiency virus 1; assay: Antiviral activity against HIV1 3B harboring reverse transcriptase E138K mutant infected in human MT4 cells assessed as protection against virus induced cytotoxicity after 5 days by MTT assay; type: functional, cell-based; conditions: Human immunodeficiency virus 1, 3B, MT4, 120 h; how it was run: as §1

Compound | EC50 [nM]
Cc1cc(C)c(Oc2nc(NC3CCN(Cc4ccc(S(C)(=O)=O)cc4)CC3)nc3ccsc23)c(C)c1 | 18.2
